TbMetRS inhib: Trypanosoma brucei MetRS inhibition | purified T. brucei MetRS, ATP depletion, Kinase-Glo luminescence | inhibition, % at 11.9 µM | hit rate 0.4% among 360,000 | AID 624268;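 active = inhibition above a per-plate cutoff of the control wells' mean inhibition plus 3 SD, cut at about 5.5% in these data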;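 also: 0% = DMSO wells median and 100% = median of wells with control inhibitor compound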
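Material: parasite MetRS enzyme / Replication: singlicate, one well per compound / Signal: luminescence of leftover ATP / Schedule: 2 h aminoacylation at 25 °C after 15 min preincubation / Medium: HEPES-MgCl2-KCl buffer plus DTT, spermine, BSA, pyrophosphatase / Doses: 11.9 µM single point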
MT1-MMP act inh: MT1-MMP (human) activation inhibition; GFP/RFP ratio change, % at 20 µM; hit rate 0.061% among 360,000; HT1080 RFP-PRO-GFP cells, GFP/RFP ratio fluorescence, overnight; percent of plate control window, DMSO zero;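 active = GFP/RFP ratio change of at least 30% with cell ATP level not reduced by more than half and red fluorescence within 50% of control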
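Assay system: HT1080 RFP-PRO-GFP cells. Benchmarks: DMSO vehicle wells and RFP-L50D-GFP reporter cell wells. Times: overnight cell settling, then overnight compound exposure, 37 °C, 5% CO2. Compound: 20 µM single dose, 1% DMSO. Read-out basis: GFP/RFP fluorescence ratio.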
Arrestin-AP2 inh: blocks beta-arrestin peptide binding to AP2 adaptin | inhibition, % at 10 µM | FITC-arrestin peptide / GST-AP2 beads, flow cytometry; AP2 beta2 appendage carries R879A mutation | hit rate 0.31% among 340,000 | AID 504490;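 active = inhibition above a set limit, near 3 SD of compounds lacking own fluorescence, cut at about 54% in these data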;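 also: plate controls were DMSO wells for no effect and 5 µM unlabelled arrestin peptide for full effect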
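Assay system: GST-AP2 R879A bound to glutathione beads, E. coli-expressed; Medium: PBS with 0.05% Tween 20 and 0.1% BSA; Also added: fluorescein-tagged arrestin peptide at 50 nM final; Timing: 12 min plus 1 h, RT; Measured by: flow cytometry, FL1 (488/535 nm); Evaluation: percent drop in bead-associated FITC signal.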
Rin1-Abl PPI inh: human Rin1-Abl interaction inhibition. TR-FRET Rin1/Abl binding, biochemical. inhibition, % at 7.35 µM. hit rate 0.4% among 360,000. AID 588664; in the data active = inhibition above about 5%, passing the limit was not always enough
SKN-1 inh: blocks SKN-1 activity in C. elegans | inhibition, % at 21.8 µM | hit rate 0.49% among 360,000 | C. elegans VP596 Pgst-4::GFP/RFP ratio, acrylamide-induced, 24 h | AID 624304;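 active = interference check ratio from 0.5 to 1.5 plus GFP to RFP signal ratio inhibition reaching or exceeding a fixed threshold, cut at about 30% in these data, passing the limit was not always enough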
* hit, by the source's call; . = no result shown. This is a sample that favours compounds with a hit; in the whole collection about 1.6% have one here.

SMILES | TbMetRS inhib | MT1-MMP act inh | Arrestin-AP2 inh | Rin1-Abl PPI inh | SKN-1 inh
CC1(C(=O)Nc2ccc3c(c2)OCO3)Cc2c(-c3ccc4c(c3)OCO4)ccnc2O1 (stereo not given) | -0.1 | -0.1 | . | -2.8 | 7.8
CN1C(=O)/C(=C/C=C2\SCCN2C)N(C)C1=S | -0.3 | 25.7 | 25.3 | -18.7 | 47.4*
Cc1cc(NC(=O)CSc2nnc3ccc(-c4ccccc4)nn23)no1 | 0.6 | 2.5 | . | 2.5 | -9.1
O=c1c2ccccc2oc2cc(-c3ccc4cc[nH]c4c3)ccc12 | -0.5 | 3.3 | 7.5 | 2.9 | 19.5
C=CCn1c(=O)c2ccccc2n2c(SCc3nc4ccccc4s3)nnc12 | -0.5 | -1.4 | 29.7 | 2.6 | 17.7
C[C@H](CO)N1C[C@H](C)[C@@H](CN(C)Cc2ccccc2)Oc2c(NS(=O)(=O)c3ccc(F)cc3)cccc2C1=O | -0.4 | -2.2 | -7.0 | -0.2 | 6.4
Fc1ccccc1-c1nc(-c2ccc(Cl)cc2)no1 | -0.9 | -8.3 | 21.7 | -2.0 | 36.0*
C=CCN1C(=O)CS/C1=C(\C#N)S(=O)(=O)c1ccc(C)cc1 | -1.5 | 38.1 | 14.1 | -1.7 | 33.8*
CC(C)COC(=O)N1CCCCC1c1cc(C(=O)NCc2ccc(F)cc2)no1 (stereo not given) | 0.0 | 1.0 | . | -1.1 | 18.3
COc1ccc(CNCCCn2cnc3c(SC)ncnc32)cc1 | 0.2 | 0.7 | . | 1.8 | -16.0
N/C(=N\OC(=O)c1cc(Br)ccc1Cl)c1ccccn1 | 0.1 | 1.6 | -21.3 | -1.4 | 47.2*
c1ccc(-n2nc3c(ccc4cnnc43)[nH]2)cc1 | -1.9 | 0.7 | 6.4 | -2.2 | 30.8*
CCOC(=O)c1ccc(NC(=O)Nc2nncs2)cc1 | 0.4 | 17.9 | . | 1.8 | 24.3
Cc1noc(C)c1S(=O)(=O)NC(=O)C1(C)CCN1C(=O)CC(c1ccccc1)c1ccccc1 (stereo not given) | -0.3 | -1.3 | . | -3.7 | 20.2
CC(CCc1ccco1)NC(=O)CSc1cc(=O)n(C)c2ccccc12 (stereo not given) | 0.0 | -1.0 | 1.4 | -22.5 | 37.1*
O=C(Nc1ncnc2c1ncn2[C@@H]1O[C@H](/C=C/C(=O)N2CCN(c3ccc(F)cc3)CC2)[C@@H](O)[C@H]1O)c1ccccc1 | -0.2 | -0.2 | . | 1.4 | -0.6
Fc1ccc(/C=C/c2nnc(-c3cccs3)o2)cc1 | -0.6 | 0.8 | 12.9 | 0.0 | 53.9*
CN(C)S(=O)(=O)c1cccc(C(=O)N=C2N=C3C=CC(Cl)=CN3Cc3ccccc32)c1 | 0.1 | -2.9 | -0.6 | -2.1 | 56.6*
CCCOc1ccc(-c2nnc(-c3ccco3)o2)cc1 | -0.6 | 4.3 | 0.0 | -1.9 | 78.6*
COC(=O)CSc1nc2cc(C)cc(C)c2cc1C#N | -0.8 | -32.9 | -2.5 | -5.0 | 37.3*
FC(F)(F)c1cccc(OCc2nnc3n2CCC3)c1 | -0.1 | 6.0 | -11.4 | -3.7 | -1.6
CC(C)Cn1c(N)c(C(=O)CSc2nnnn2C)c(=O)n(C)c1=O | -0.1 | 3.7 | -11.7 | -1.9 | 43.4*
COc1ccc(OC)c(-n2c(=O)c3ccccc3c3ccccc3c2=O)c1 | 0.4 | -2.3 | 1.6 | 0.8 | 13.9
COc1ccc2c(c1)-c1c(sn(-c3ccccc3)c1=S)C(C)(C)N2 | -0.8 | -3.0 | 4.7 | 0.8 | 3.5
Cc1ccc(OCCSCc2nc3ccccc3[nH]2)cc1 | 6.8* | 1.4 | 31.7 | 1.5 | 13.4
CCNC(=O)NC(=O)COC(=O)CCCSc1nc2ccccc2[nH]1 | -1.3 | -1.9 | -0.7 | 3.5 | -18.9
COC(=O)/C=C1\OC(C2CC2)c2ccccc21 (stereo not given) | -1.2 | -4.3 | . | . | 4.8
Cc1cc(Br)cn2c(Cc3cccc(F)c3)c(-c3ccc(Cl)cc3)nc12 | -0.5 | -5.2 | . | -15.7 | -1.2
CCc1nc2c(oc3ccccc32)c(=O)[nH]1 | -0.7 | 3.5 | -0.6 | -1.4 | 20.4

Source: PubChem BioAssay
